ChEMBL document CHEMBL1212759, “Antifungal activity of colistin against mucorales species in vitro and in a murine model of Rhizopus oryzae pulmonary infection” (Antimicrob Agents Chemother, 2010)
Active and inactive are the calls of the source. No cut-off for these calls is given here.

What was measured:
Mucor circinelloides = experiment: Antimicrobial activity against Mucor circinelloides isolate 4818 after 24 hrs in yeast nitrogen base complete medium by broth microdilution method; format: functional, organism-based
In short: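 Broth microdilution in YNB complete medium with colistin at 128 to 0.12 μg/ml. Freshly collected spores were inoculated at 0.5 × 10^4 to 4 × 10^4 cells/ml and incubated 24 h at 37°C. MIC was read visually as the lowest concentration with complete (100%) growth inhibition.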

Rhizopus homothallicus = experiment: Antimicrobial activity against Rhizopus homothallicus isolate 5910 after 24 hrs in RMPI 1640 medium by broth microdilution method; format: functional
In short: (§1)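 Colistin was serially diluted from 64 to 0.06 μg/ml in RPMI 1640 with glucamine and without bicarbonate. Fresh spores from 48–72 h YAG plates were added at 0.5 × 10^4 to 4 × 10^4 cells/ml. Plates were incubated 24 h at 37°C. MIC was read visually as the lowest concentration giving 100% growth inhibition.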

Rhizopus arrhizus [1] = experiment: Antimicrobial activity against Rhizopus oryzae at 8 ug/disk after 24 hrs by disk diffusion method; format: functional, organism-based
In short: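 Paper disks loaded with 8, 16 or 32 μg colistin were placed on agar plates inoculated with 200 μl of a 10^6 cells/ml R. oryzae spore suspension. After 24 h at 37°C, the diameter of the inhibition zone was measured.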

Rhizopus microsporus = experiment: Antimicrobial activity against Rhizopus microsporus isolate 6164 after 24 hrs in RMPI 1640 medium by broth microdilution method; format: functional; in short: as §1
Rhizopus arrhizus [2] = experiment: Antimicrobial activity against Rhizopus oryzae assessed as plasma membrane disruption-related ATP release at 8 ug/ml after 30 mins by Cell Titer-Glo luminescent assay; format: functional, organism-based
In short: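 Spores at 10^7 cells/ml in RPMI 1640 were germinated about 6 h at 37°C. Germlings were resuspended in RPMI with colistin at 8 or 32 μg/ml, or drug-free, and shaken at 37°C. Supernatants taken at 5, 30, 60 and 90 min were assayed for released ATP by CellTiter-Glo luminescence.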

Rhizopus arrhizus [3] = experiment: Antimicrobial activity against Rhizopus oryzae isolate 5496 after 24 hrs in RMPI 1640 medium by broth microdilution method; format: functional, organism-based; in short: as §1

MIC (Mucor circinelloides): 128 mg/L
MIC (Rhizopus homothallicus): 32 mg/L
MIC (Rhizopus microsporus): 32 mg/L
MIC (Rhizopus arrhizus [3]): 16 mg/L
Sequence: COLISTIN
MFC (Mucor circinelloides): > 128 mg/L
MFC (Rhizopus homothallicus): 32 mg/L
inhibition zone (IZ) (Rhizopus arrhizus [1]): 18 mm
MFC (Rhizopus microsporus): 64 mg/L
Activity (Rhizopus arrhizus [2]): Active
MFC (Rhizopus arrhizus [3]): 32 mg/L
